Source: ChEMBL document CHEMBL4043171, “Chemoselective fluorination and chemoinformatic analysis of griseofulvin: Natural vs fluorinated fungal metabolites” (Bioorg Med Chem, 2017)
Active and inactive are the calls of the source. The calls are words filed in the database; no cut-off is given here.

Experiments:
[1] = tested on: MDA-MB-435; assay: Cytotoxicity against human MDA-MB-435 cells assessed as reduction in cell viability at 50 uM by cell titer 96 aqueous one solution cell proliferation assay; format: functional, cell-based
[2] = tested on: MDA-MB-231; assay: Cytotoxicity against human MDA-MB-231 cells assessed as reduction in cell viability at 50 uM by cell titer 96 aqueous one solution cell proliferation assay; format: functional, cell-based
[3] = tested on: OVCAR-3; assay: Cytotoxicity against human OVCAR3 cells assessed as reduction in cell viability at 50 uM by cell titer 96 aqueous one solution cell proliferation assay; format: functional, cell-based
[4] = tested on: Nannizzia gypsea; assay: Antifungal activity against Microsporum gypseum at 25 ug/disc incubated for 5 days by agar disk diffusion method; format: functional; details: 120 h, read-out: DIZ
How it was run: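 Conidia of M. gypseum, kept on Sabouraud dextrose agar, were harvested in sterile water and adjusted to 0.5–1.0 OD at 600 nm (~10^5 cells/mL). The suspension was seeded onto Mueller-Hinton agar with 2% glucose and 0.5 µg/ml methylene blue. Compounds in DMSO were loaded at 25 µg per 6 mm paper disk. Inhibition-zone diameters (mm) were read after 5 d, as mean ± SD of four replicates.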

[5] = tested on: MDA-MB-435; assay: Cytotoxicity against human MDA-MB-435 cells assessed as reduction in cell viability by cell titer 96 aqueous one solution cell proliferation assay; format: functional, cell-based
How it was run: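 Cells were grown in RPMI 1640 with 10% FBS and penicillin/streptomycin at 37°C under 5% CO2. Log-phase cells were trypsinized, washed twice, seeded at 5,000 per well and incubated overnight. Compounds were added at final 20, 4, 0.8, 0.16 and 0.032 µM in 0.5% DMSO and incubated for 72 h at 37 °C. Viability was read by MTS-type absorbance assay as % survival versus DMSO control. Vinblastine served as positive control.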

[6] = tested on: Huh7.5.1; assay: Cytotoxicity against human Huh7.5.1 cells assessed as reduction in cell viability by ATPlite assay; details: Huh-7.5.1
[7] = tested on: OVCAR-3; assay: Cytotoxicity against human OVCAR3 cells assessed as reduction in cell viability by cell titer 96 aqueous one solution cell proliferation assay; format: functional, cell-based

Row | SMILES | Activity [1] | Activity [2] | Activity [3] | zone of inhibition at 25 µg/disc [4] | IC50 [5] | IC50 [6] | IC50 [7]
1 | COC1=CC(=O)[C@H](O)[C@@H](C)[C@]12Oc1cc(OC)c(F)c(OC)c1C2=O | inactive | inactive | inactive | 0 mm | – | – | –
2 | COC1=CC(=O)C2=C(O[C@]3(C2=O)C(OC)=CC(=O)C[C@H]3C)C1(F)Cl (mixture of isomers) | inactive | inactive | inactive | 0 mm | – | – | –
3 | COC1=CC(=O)C[C@@H](C)[C@]12Oc1c(F)c(OC)cc(OC)c1C2=O | – | inactive | inactive | 34 mm | 22 µM | 10 to 25 µM | –
4 | COC1=CC(=O)[C@H](O)[C@@H](C)[C@]12Oc1c(Cl)c(OC)cc(OC)c1C2=O | inactive | inactive | inactive | 0 mm | – | – | –
5 | COC1=CC(=O)[C@H](O)[C@@H](C)[C@]12Oc1c(F)c(OC)cc(OC)c1C2=O | inactive | inactive | inactive | 0 mm | – | – | –
6 | COC1=CC(=O)[C@H](O)[C@@H](C)[C@]12Oc1cc(OC)cc(OC)c1C2=O | inactive | inactive | inactive | 0 mm | – | – | –
7 | COC1=CC(=O)C[C@@H](C)[C@]12Oc1cc(OC)c(F)c(OC)c1C2=O | inactive | inactive | inactive | 0 mm | – | – | –
8 | COC1=CC(=O)C[C@@H](C)[C@]12Oc1c(Cl)c(O)cc(OC)c1C2=O | inactive | inactive | inactive | 0 mm | – | – | –
9 | COC1=CC(=O)C[C@@H](C)[C@]12Oc1cc(OC)cc(OC)c1C2=O | inactive | inactive | inactive | 0 mm | – | – | –
10 | COC1=CC(=O)C[C@@H](C)[C@]12Oc1c(Cl)c(OC)cc(OC)c1C2=O [GRISEOFULVIN] | – | inactive | – | 35 mm | 6.4 µM | 10 to 25 µM | 48.5 µM
11 | COC1=CC(=O)C[C@@H](C)[C@]12Oc1c(Cl)c(OC)c(F)c(OC)c1C2=O | inactive | inactive | inactive | 23 mm | – | – | –
12 | COC1=CC(=O)C[C@@H](C)[C@]12Oc1cc(O)cc(OC)c1C2=O | inactive | inactive | inactive | 0 mm | – | – | –
